Compound activity from PubChem.
Compounds with a hit are over-represented: about 3.5% of the library has one in this group of screens.
pPAFAH inh: pPAFAH (human) enzyme inhibition. inhibition, % at 3.39 µM. 1.5% of 330,000 active. recombinant pPAFAH, FP-rhodamine probe fluorescence polarization. Q13093;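 active = inhibition above the mean inhibition across the screen plus 3 SD, cut at about 25% in these data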;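 note: inhibitors block binding of the rhodamine activity-based probe so polarization drops; 0% = enzyme with DMSO and 100% = wells lacking pPAFAH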
PAFAH2 inh: inhibitors of human PAFAH2; inhibition, % at 3.39 µM; Q99487; 0.99% of 340,000 active; recombinant PAFAH2, FP-rhodamine activity probe, fluorescence polarization;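 active = inhibition above the mean over all tested compounds plus 3 SD, cut at about 30% in these data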;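 note: inhibitors block probe labeling of enzyme so polarization drops; 0% = enzyme with DMSO and 100% = wells lacking PAFAH2 protein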
Apaf-1 inh: blocks human Apaf-1 apoptosome activity | reconstituted apoptosome caspase-3 activity, DEVD-Rh110 fluorescence | inhibition, % at 20 µM | 0.71% of 330,000 active; active = inhibition of at least 40% at 20 µM;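 note: plate controls were DMSO wells for no effect and DEVD-CHO caspase inhibitor wells for full effect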
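Assay system: Apoptosome proteins | Medium: pH 7.5 Hepes buffer with CHAPS, BSA, DTT | Also added: Cytochrome c and DEVD-Rh110 substrate | Times: 30 min plus 50 min, RT | Detection: Rhodamine 110 fluorescence at Ex 480/Em 540 nm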
PAFAH1B2 FP inh: PAFAH1B2 (human) inhibition; P68402; recombinant PAFAH1B2, FP-rhodamine activity probe, fluorescence polarization; inhibition, % at 3.39 µM; 1.2% of 340,000 active; AID 492953;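 active = inhibition above the mean of all tested compounds plus 3 SD, cut at about 24% in these data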;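 note: 0% = enzyme with DMSO and 100% = wells lacking PAFAH1B2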
Target sequence (P68402 whole entry, looked up): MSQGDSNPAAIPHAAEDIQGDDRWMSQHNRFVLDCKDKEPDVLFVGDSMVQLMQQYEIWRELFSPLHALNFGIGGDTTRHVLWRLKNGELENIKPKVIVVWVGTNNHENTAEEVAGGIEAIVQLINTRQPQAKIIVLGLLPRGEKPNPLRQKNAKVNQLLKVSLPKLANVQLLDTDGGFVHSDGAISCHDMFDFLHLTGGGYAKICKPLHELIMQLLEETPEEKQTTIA
PAFAH1B3 FP inh: PAFAH1B3 (human) inhibition. Q15102. recombinant PAFAH1B3, FP-rhodamine probe, fluorescence polarization. inhibition, % at 3.39 µM. 0.28% of 340,000 active;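 active = inhibition above the screen-wide average of all tested compounds plus 3 SD, cut at about 25% in these data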;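 note: 0% = enzyme with DMSO only and 100% = wells lacking PAFAH1B3 protein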
Target sequence (Q15102 whole entry, looked up): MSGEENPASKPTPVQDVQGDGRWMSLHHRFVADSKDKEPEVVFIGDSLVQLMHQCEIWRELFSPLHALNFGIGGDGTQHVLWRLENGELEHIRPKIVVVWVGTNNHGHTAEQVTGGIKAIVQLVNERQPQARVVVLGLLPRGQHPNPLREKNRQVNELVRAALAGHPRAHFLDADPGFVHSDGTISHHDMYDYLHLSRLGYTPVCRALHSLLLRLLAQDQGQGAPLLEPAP
PREPL inhibitor: inhibits the human prolyl oligopeptidase-like enzyme | Q4J6C6 | recombinant PREPL, fluorescence polarization activity-based probe | inhibition, % at 5.96 µM | 0.68% of 320,000 active; in the data active = inhibition above about 43%;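 note: 0% = enzyme with DMSO and 100% = wells lacking enzyme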
Starred values were filed as active, the others as inactive; . = no result shown; + = active, no number.

SMILES	pPAFAH inh	PAFAH2 inh	Apaf-1 inh	PAFAH1B2 FP inh	PAFAH1B3 FP inh	PREPL inhibitor
COC(=O)c1ccccc1N/C=C1\CCc2c(c(C)nn2-c2ccccn2)C1=O	0	9	69*	1	7	26
N#Cc1nc(COc2ccc(Cl)cc2)oc1NCc1ccc2c(c1)OCO2	2	-4	11	29*	3	-11
Cc1cccc(C)c1NC(=O)COC(=O)C1C2CC3OC(=O)C1C3C2 (centres undefined)	-2	16	7	1	5	-3
COc1ccc2[nH]c(C(=O)O)c(NS(=O)(=O)c3ccc(C)c(C)c3)c2c1	10	7	4	18	9	3
COc1ccc(NC(=O)COC(=O)c2ccc(O)cc2)c([N+](=O)[O-])c1	28*	49*	-5	0	6	9
CN(Cc1ccsc1)C(=O)CCc1nnc(CCCc2ccccc2)o1	6	-10	-16	14	2	-5
Brc1cccc(CNc2nc3ccccc3n2CCN2CCCCC2)c1	3	3	7	4	3	52*
Cc1cccc(NS(=O)(=O)c2csc(C(N)=O)c2)c1C	27*	-3	0	-6	2	-3
CCC(C)[C@H](NC(=O)N1CCn2c1nc1ccccc12)C(=O)NCCc1ccc(OC)c(OC)c1 (some centres undefined)	4	3	4	-3	7	4
O=C(COC(=O)CNC(=O)c1ccc(Cl)cc1Cl)NC1CCCCC1	.	-8	0	-5	-4	.
O=C(CCn1nnc2ccccc21)NNC(=O)C1CCCCC1	25*	-1	-5	1	4	-2
O=C(Nc1ccsc1C(=O)O)c1ccccc1Cl	-8	2	14	0	-3	2
CC(C)c1ccc(NS(=O)(=O)c2ccc(-n3cccn3)cc2)cc1	25*	-10	22	-6	1	-27
Cc1ccccc1NC(=O)CN1C(=O)S/C(=C/c2cccnc2)C1=O	6	-6	3	2	8	7
COc1ccc2c(-c3ccc(OCCN4CCOCC4)cc3)c(-c3ccccc3OC)sc2c1	15	3	29	3	2	.
CCOC(=O)Cn1c(=O)oc2cc(S(=O)(=O)Nc3cccc(C)c3)ccc21	26*	7	10	3	-6	-29
COc1ccc(-c2cc(C(F)(F)F)nc(S(C)(=O)=O)n2)cc1	29*	-2	10	-5	0	-8
CCOc1cc(C(=O)Nc2ccc(S(=O)(=O)N3CCCCC3)cc2)ccc1OCC(=O)N1CCOCC1	-1	-4	11	4	-2	-12
COc1ccc(NC(=O)N(C)C[C@H]2Oc3ccc(NC(=O)Cc4ccccc4)cc3CC(=O)N([C@H](C)CO)C[C@H]2C)cc1	31*	-3	9	1	6	18
COc1ccc(CC(=O)c2ccc(O)cc2O)cc1	3	-4	-6	3	12	8
CC(C)CN(C(=O)CN1C(=O)NC2(CCc3ccccc32)C1=O)C1CCS(=O)(=O)C1 (centres undefined)	0	-4	-6	5	-8	7
CCN(CC)c1ccc(C(=O)NC(=S)N2CCN(Cc3ccc4c(c3)OCO4)CC2)cc1	4	-1	2	1	-2	6
Nc1cccc(C2=Nc3cccc4cccc(c34)N2)c1	-3	-13	.	25*	33*	15
COc1cccc2c1C(=N)c1c(O)c3c(c(O)c1C2=O)CC(O)(C(C)=O)CC3OC1CC(N)C(O)C(C)O1 (centres undefined)	.	11	.	11	8	.
COC(=O)c1ccc(COc2cccnc2[N+](=O)[O-])cc1	0	7	6	6	8	13
SMILES	pPAFAH inh	PAFAH2 inh	Apaf-1 inh	PAFAH1B2 FP inh	PAFAH1B3 FP inh	PREPL inhibitor
COCCCNC(=O)C[C@H]1C[C@H](C(=O)N(C(C)C)C(C)C)[C@@]2(C)c3[nH]c4cc(CCC(=O)N(C)C)ccc4c3CCN2C1=O	-2	-5	9	2	4	.
Cc1cc(Cl)ccc1OCCCC(=O)OCC(=O)c1c(N)n(C)c(=O)n(C)c1=O	-5	-7	11	4	4	-25
O=C1C(Cl)=C(NCc2ccco2)C(=O)c2ccccc21	.	13	.	9	18	.
N#C/C(=C(/O)CCl)c1nc2c(s1)CCc1ccccc1-2	21	30*	29	2	-2	10
COc1ccc(C(C(=O)NC2CCCCC2)N(Cc2ccco2)C(=O)c2snc(C(N)=O)c2N)cc1 (centres undefined)	.	-5	8	1	-3	.
CN1C(=O)/C(=C/c2cn(CC(=O)N3CCCCC3)c3ccccc23)c2ccccc21	18	.	24	.	.	45*
O=C(COC(=O)Cc1ccsc1)NC1CCCCCC1	30*	14	-11	11	4	-6
CC(O)CNc1nc2ccccc2n1CC(=O)NCCc1ccc(Cl)cc1 (centres undefined)	4	0	-7	28*	1	-5
CNC(=O)OCN1C(=O)C2CC=CCC2C1=O (centres undefined)	.	8	.	8	7	.
O=C(COC(=O)/C=C/c1ccc(S(=O)(=O)N2CCOCC2)cc1)NCc1ccc(Cl)cc1	11	15	10	4	1	7
O=C(CN1CCN(S(=O)(=O)c2ccc(Br)cc2)CC1)N/N=C/c1ccncc1	-7	-6	7	29*	8	22
O=[N+]([O-])c1cc([N+](=O)[O-])c2oc(-c3ccccc3)c(Br)c2c1O	.	46*	.	43*	28*	.
O=C(/C=C/c1ccccc1[N+](=O)[O-])OCC(=O)c1ccccc1	25*	29	-7	4	1	3
CCN(C(=O)COc1cc(=O)n(CC)c2ccccc12)c1cccc(Cl)c1	27*	15	8	6	1	8
O=C(N/N=C\c1ccc(-c2ccccc2[N+](=O)[O-])o1)C1COc2cc3ccccc3cc2O1 (centres undefined)	13	7	81*	2	6	24
COC(=O)c1ccccc1NC(=O)CN1CCN(c2ccccn2)CC1	4	3	15	0	-4	21
Cc1ccc(NS(=O)(=O)c2ccc(C)c(C(=O)Nc3ccc(S(=O)(=O)Nc4onc(C)c4C)cc3)c2)cc1	.	6	.	4	5	.
CC1=C(C(=O)OCC(Br)(Br)Br)C(c2cccc([N+](=O)[O-])c2)NC(=O)N1CCCC(=O)O (centres undefined)	-3	-2	13	92*	-7	-1
Fc1cccc(Cc2noc(CN3CCCN(C4Cc5ccccc5C4)CC3)n2)c1	9	3	11	-2	12	6
Cc1ccc(S(=O)(=O)N2CCCC2c2nc3ccccc3s2)cc1 (centres undefined)	31*	7	11	7	3	-10
CC(NC(=O)COC(=O)c1ccc(S(=O)(=O)N2CCOCC2)cc1)c1ccccc1 (centres undefined)	1	-2	-1	8	8	-6
CCOc1cc(/C=C\[N+](=O)[O-])ccc1OCC(=O)N1CCOCC1	-4	-1	-7	-1	0	-2
